Assays:
[1] = molecular target: T1, Gastrin/cholecystokinin type B receptor (Homo sapiens, UniProt P32239); assay: Displacement of [125I]CCK-26-33 from CCK2 receptor expressed in CHO cells; type: cell-based
T1 sequence (P32239 whole entry): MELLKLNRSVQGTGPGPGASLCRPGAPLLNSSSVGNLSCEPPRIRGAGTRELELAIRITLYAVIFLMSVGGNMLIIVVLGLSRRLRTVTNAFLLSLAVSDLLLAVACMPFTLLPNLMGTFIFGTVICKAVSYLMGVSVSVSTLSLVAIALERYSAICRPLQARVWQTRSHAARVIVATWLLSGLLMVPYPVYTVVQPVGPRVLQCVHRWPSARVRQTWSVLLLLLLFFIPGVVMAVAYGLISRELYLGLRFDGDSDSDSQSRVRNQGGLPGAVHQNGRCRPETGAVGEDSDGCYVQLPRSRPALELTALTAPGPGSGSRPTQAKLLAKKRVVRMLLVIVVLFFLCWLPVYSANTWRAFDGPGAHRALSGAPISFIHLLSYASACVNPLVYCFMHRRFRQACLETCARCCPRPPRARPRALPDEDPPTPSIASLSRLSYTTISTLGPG
In short: (§1)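 CHO-K1 cell lines stably expressing CCK2 receptor alone or with MOP receptor; receptor-enriched membranes from density gradient centrifugation. (1-5 pM) and increasing concentrations of unlabeled ligand, 90 min, room temperature, KRH pH 7.4 with 0.2% BSA and soybean trypsin inhibitor. Filtration, gamma counting; nonsaturable binding with 1 μM CCK. Ki from LIGAND analysis; 3-5 independent experiments.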

[2] = molecular target: T2, Gastrin/cholecystokinin type B receptor (Homo sapiens) (UniProt P32239); assay: Binding affinity to CCK2 receptor expressed in CHO cells assessed per mg of protein; type: cell-based
T2 sequence (whole entry): T1 sequence (P32239 whole entry)
In short: (§2)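 Membranes came from CHO-K1 cells stably expressing CCK2 receptor alone or with MOP receptor. They were incubated with 125I-D-Tyr-Gly-[(Nle28,31)CCK-26-33] (1-5 pM) plus increasing unlabeled ligand for 90 min at room temperature in KRH, pH 7.4, with 0.2% BSA and soybean trypsin inhibitor. Nonspecific binding was set with 1 μM CCK. Bound ligand was filtered and gamma counted; Ki and Bmax (pmol/mg protein) were taken from LIGAND analysis. Mean±S.E.M., 3-5 experiments.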

[3] = molecular target: T3, Mu-type opioid receptor (Homo sapiens, UniProt P35372); assay: Displacement of [3H]DAMGO from mu opioid receptor expressed in CHO cells; type: cell-based
In short: (§3)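 Membranes came from CHO cells stably expressing MOP receptor alone or with CCK2 receptor. They were incubated with [3H]DAMGO (0.4 nM) plus increasing unlabeled ligand for 2 h at room temperature in KRH, pH 7.4, with 0.2% BSA and soybean trypsin inhibitor. Nonspecific binding was set with 1 μM DAMGO. Samples were filtered on PEI-soaked GF/C and scintillation counted; Ki and Bmax (pmol/mg protein) came from LIGAND analysis. Mean±S.E.M., 3-5 experiments.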

[4] = molecular target: T3, Mu-type opioid receptor; assay: Binding affinity to mu opioid receptor expressed in CHO cells assessed per mg of protein; type: cell-based; in short: as §3
[5] = molecular target: T1, Gastrin/cholecystokinin type B receptor; assay: Displacement of [125I]CCK-26-33 from CCK2R-MOPR coexpressed in CHO cells; type: cell-based; in short: as §1
[6] = molecular target: T2, Gastrin/cholecystokinin type B receptor (Homo sapiens); assay: Binding affinity to CCK2R-MOPR coexpressed in CHO cells assessed per mg of protein by [125I] CCK-26-33 displacement assay; type: cell-based; in short: as §2
[7] = system: Mus musculus; assay: Antinociceptive activity in icv dosed ICR mouse by tail flick assay; type: functional
In short: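 Male ICR mice (17-25 g) received i.c.v. injections (5 μL, under 1% DMSO) while conscious. Radiant-heat tail flick was measured at peak time from a 10-60 min time course, expressed as %MPE. At least three groups of 8-10 mice per dose-response, each mouse used once. ED50 (pmol/mouse) with 95% CI came from nonlinear regression.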

[8] = system: Mus musculus; assay: Antinociceptive activity in icv dosed ICR mouse after 24 hrs by tail flick assay; type: functional
In short: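 24 h tolerance in male ICR mice: the day-1 ED80 i.c.v. dose (5 μL, under 1% DMSO) was given again 24 h later to the same mouse, after confirming antinociception had returned to baseline. Radiant-heat tail flick was read at peak time (10-20 min) and expressed as %MPE.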

[9] = molecular target: T1, Gastrin/cholecystokinin type B receptor; assay: Activity at CCK2R-MOPR coexpressed in CHO cells co-transfected with delta-6-Galphaqi4-myr assessed as intracellular calcium release by FLIPR; type: functional, cell-based
In short: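 CHO cells stably expressing CCK2R were grown to 90% confluence, then transiently co-transfected by lipofectamine with MOPR and chimeric Gqi4-myr constructs. After 24 h they were seeded into 96-well plates and used the next day. Ca2+ mobilization was read with a FLIPR calcium kit on a FlexStation3, giving EC50 (nM); number of runs in parentheses.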

T3 sequence (P35372 whole entry): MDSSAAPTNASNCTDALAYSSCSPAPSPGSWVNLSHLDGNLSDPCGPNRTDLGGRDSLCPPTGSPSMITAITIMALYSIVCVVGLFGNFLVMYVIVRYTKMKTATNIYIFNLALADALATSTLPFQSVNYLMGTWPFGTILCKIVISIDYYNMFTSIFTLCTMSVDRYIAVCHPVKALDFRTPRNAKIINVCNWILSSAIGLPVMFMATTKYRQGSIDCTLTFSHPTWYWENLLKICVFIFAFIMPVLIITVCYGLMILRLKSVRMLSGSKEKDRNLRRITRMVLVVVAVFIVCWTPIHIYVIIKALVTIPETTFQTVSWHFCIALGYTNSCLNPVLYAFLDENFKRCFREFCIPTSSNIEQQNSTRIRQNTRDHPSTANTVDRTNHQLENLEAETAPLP

Structure (SMILES)	Ki [1] [nM]	Bmax [2] [pmol]	Ki ([3]; read-out: Ki) [nM]	Bmax [4] [pmol]	Ki [5] [nM]	Bmax [6] [pmol]	ED50 [7] [pmol]	ED50 [8] [pmol]	EC50 [9] [nM]	Ki ([3]; cho)
CN1C(=O)[C@H](NC(=O)Nc2cccc(OCCNC(=O)COCC(=O)NNC(=O)COCC(=O)N[C@H]3CC[C@@]4(O)[C@H]5Cc6cc(O)cc7c6[C@@]4(CCN5C)[C@H]3O7)c2)N=C(c2ccccc2)c2ccccc21	356	16	8.3	9.8	57	9.5	47.41	84.45	–	–
CN1C(=O)[C@H](NC(=O)Nc2cccc(OCCNC(=O)COCC(=O)N[C@H]3CC[C@@]4(O)[C@H]5Cc6cc(O)cc7c6[C@@]4(CCN5C)[C@H]3O7)c2)N=C(c2ccccc2)c2ccccc21	223	14	24.1	12.4	210	9.3	3036	57.31	–	–
CNC(=O)COCC(=O)NCCCCCCNC(=O)COCC(=O)NCCOc1cccc(NC(=O)N[C@@H]2N=C(c3ccccc3)c3ccccc3N(C)C2=O)c1	–	16	–	–	–	9.5	–	–	< 10000	–
CN1C(=O)[C@H](NC(=O)Nc2cccc(OCCNC(=O)COCC(=O)NCCNC(=O)COCC(=O)N[C@H]3CC[C@@]4(O)[C@H]5Cc6cc(O)cc7c6[C@@]4(CCN5C)[C@H]3O7)c2)N=C(c2ccccc2)c2ccccc21	71	10.3	5.7	7.7	33	12.4	390	71.29	119	–
CNC(=O)COCC(=O)NCCCCNC(=O)COCC(=O)N[C@H]1CC[C@@]2(O)[C@H]3Cc4cc(O)cc5c4[C@@]2(CCN3C)[C@H]1O5	–	–	–	9.3	–	–	51.93	40.74	572	29.8
Cc1cccc(NC(=O)N[C@@H]2N=C(c3ccccc3)c3ccccc3N(C)C2=O)c1	–	14.4	–	–	–	9.1	–	–	–	–
C[C@@H](NC(=O)[C@@H](N)Cc1ccc(O)cc1)C(=O)NCC(=O)N(C)[C@@H](Cc1ccccc1)C(=O)NCCO [DAMGO]	–	–	–	9.2	–	–	–	–	2.66	–
CN1C(=O)[C@H](NC(=O)Nc2cccc(OCCNC(=O)COCC(=O)NCCCCCCNC(=O)COCC(=O)N[C@H]3CC[C@@]4(O)[C@H]5Cc6cc(O)cc7c6[C@@]4(CCN5C)[C@H]3O7)c2)N=C(c2ccccc2)c2ccccc21	260	18.5	29.4	7.4	77	10.9	2020	64.33	–	–
